Key:
[1] = BJ cell cytotoxicity counter screen; format: cell-based; details: human, BJ cells (normal human foreskin fibroblast cell line)
[2] = computed physicochemical properties; details: LipE = pCC50 (HT29) – logD (at pH 7.4)
Procedure, shortened: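 Lipophilic efficiency: CC50 taken from whole-cell HT29 growth-inhibition screening, not an enzymatic target-based assay. The value is converted to pCC50, and logD at pH 7.4 is subtracted from it.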

[3] = tested on: HT29 colorectal carcinoma cell line; test: quantitative high-throughput screening, HT29 cell growth inhibition; format: cell-based; details: HT29 cells, vs SSA (1)
[4] = tested on: MDA-MB-231 breast cancer cell line; test: quantitative high-throughput screening, MDA-MB-231 cell growth inhibition; format: cell-based; details: MDA-MB-231 cells, vs SSA (1)
[5] = tested on: PC3 prostate cancer cell line; test: quantitative high-throughput screening, PC3 cell growth inhibition; format: cell-based; details: PC3 cells, vs SSA (1)
[6] = tested on: human colon tumor xenograft; details: human colon tumor xenograft model; cited from earlier work

Compound	EC50 [1] [µM]	other results
CC1=C(CC(=O)N2CCN(c3ccncc3)CC2)c2cc(F)ccc2/C1=C\c1nc2ccccc2s1 [Compound 63]	> 7.57	–
CSc1ccc(/C=C2/C(C)=C(CC(=O)N3CCC[C@H]3CN3CCCC3)c3cc(F)ccc32)cc1 [Compound 43]	> 7.57	–
CSc1ccc(/C=C2/C(C)=C(CC(=O)NCCC3CCCN3C)c3cc(F)ccc32)cc1 (centres unmarked) [Compound 41]	–	LipE [2]: > 3
CSc1ccc(/C=C2/C(C)=C(CC(=O)NCc3ccccc3)c3cc(F)ccc32)cc1 [Compound 72]	–	reduction of activity compared to lead compound 1, HT29 [3]: 4 fold; reduction of activity compared to lead compound 1, MDA-MB-231 [4]: 1.5 fold; reduction of activity compared to lead compound 1, PC3 [5]: 4 fold
CSc1ccc(/C=C2/C(C)=C(CC(=O)NCCCN(C)C)c3cc(F)ccc32)cc1 [Compound 2]	–	reduction of activity compared to lead compound 1, HT29 [3]: 4 fold; reduction of activity compared to lead compound 1, MDA-MB-231 [4]: 2 fold; reduction of activity compared to lead compound 1, PC3 [5]: 2 fold
CCN(CC)CCCNC(=O)CC1=C(C)/C(=C/c2ccc(SC)cc2)c2ccc(F)cc21 [Compound 4]	> 7.57	–
CC1=C(CC(=O)NCCCN(C)C)c2cc(F)ccc2/C1=C\c1nc2ccccc2s1 [Compound 33]	> 7.57	–
CSc1ccc(/C=C2/C(C)=C(CC(=O)N3CCN(CCN(C)C)CC3)c3cc(F)ccc32)cc1 [Compound 45]	> 7.57	–
CSc1ccc(/C=C2/C(C)=C(CC(=O)N3CCN(c4ccncc4)CC3)c3cc(F)ccc32)cc1 [Compound 46]	> 7.57	–
CSc1ccc(/C=C2/C(C)=C(CC(=O)N(C)CCN(C)C)c3cc(F)ccc32)cc1 [Compound 5]	> 7.57	–
COc1cc(/C=C2/C(C)=C(CC(=O)N(C)CCN(C)C(=O)[C@@H](N)C(C)C)c3cc(F)ccc32)cc(OC)c1OC [Compound 89]	> 7.57	–
CC1=C(CC(=O)NCCN2CCCC2)c2cc(F)ccc2/C1=C\c1nc2ccccc2s1 [Compound 61]	> 7.57	LipE [2]: > 3
CC1=C(CC(=O)N(C)CCN(C)C)c2cc(F)ccc2/C1=C\c1nc2ccccc2s1 [Compound 35]	> 7.57	–
CSc1ccc(/C=C2/C(C)=C(CC(=O)NCCN(C)C)c3cc(F)ccc32)cc1 [Compound 1, sulindac sulfide amide]	–	in vivo antitumor activity [6]: comparable to sulindac; LipE [2]: 1.78
CSc1ccc(/C=C2/C(C)=C(CC(=O)N3CCN(CCCN(C)C)CC3)c3cc(F)ccc32)cc1 [Compound 44]	> 7.57	–
COc1cc(/C=C2/C(C)=C(CC(=O)N3CCN(c4ccncc4)CC3)c3cc(F)ccc32)cc(OC)c1OC [Compound 59]	> 7.57	–
CC1=C(CC(=O)NCc2ccccc2)c2cc(F)ccc2/C1=C\c1ccc([S+](C)[O-])cc1 (centres unmarked) [Compound 79]	> 7.57	–
CSc1ccc(/C=C2/C(C)=C(CC(=O)N3CCCN(C)CC3)c3cc(F)ccc32)cc1 [Compound 50]	> 7.57	–
CC1=C(CC(=O)N2CCN(CCCN(C)C)CC2)c2cc(F)ccc2/C1=C\c1nc2ccccc2s1 [Compound 62]	> 7.57	LipE [2]: > 3
